Columns and labels:
[1] = molecular target: Melanocyte-stimulating hormone receptor (Mus musculus, UniProt Q01727); test: Agonist activity at mouse MC1R expressed in HEK293 cells by beta-galactosidase assay; format: functional, cell-based
[2] = molecular target: Melanocortin receptor 3 (Mus musculus) (UniProt P33033); test: Agonist activity at mouse MC3R expressed in HEK293 cells by beta-galactosidase assay at 100 uM relative to forskolin; format: functional, cell-based; settings: filed as agonist
[3] = molecular target: Melanocortin receptor 5 (Mus musculus, UniProt P41149); test: Agonist activity at mouse MC5R expressed in HEK293 cells by beta-galactosidase assay; format: functional, cell-based
[4] = molecular target: T1, Melanocortin receptor 4 (Mus musculus, UniProt P56450); test: Agonist activity at mouse MC4R expressed in HEK293 cells by beta-galactosidase assay; format: functional, cell-based
[5] = molecular target: T2, Melanocortin receptor 3 (Mus musculus, UniProt P33033); test: Agonist activity at mouse MC3R expressed in HEK293 cells by beta-galactosidase assay; format: functional, cell-based
[6] = molecular target: T1, Melanocortin receptor 4; test: Displacement of MT2 from mouse MC4R expressed in HEK293 cells; format: cell-based
Procedure, shortened: (§1)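 Antagonism was measured in the same CRE/β-galactosidase assay in HEK-293 cells stably expressing the mouse receptor, as the dose-dependent competitive shift of MTII agonist response. pA2 was obtained by Schild analysis and converted to Ki. Values are means of duplicate wells from at least three independent experiments, ± SEM.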

[7] = molecular target: T2, Melanocortin receptor 3; test: Displacement of MT2 from mouse MC3R expressed in HEK293 cells; format: cell-based; procedure, shortened: as §1
[8] = molecular target: Melanocortin receptor 4 (Mus musculus) (UniProt P56450); test: Agonist activity at mouse MC4R expressed in HEK293 cells by beta-galactosidase assay at 100 uM relative to forskolin; format: functional, cell-based; settings: filed as agonist
[9] = species on record: Mus musculus; test: Selectivity for mouse MC1R over mouse MC4R
[10] = species on record: Mus musculus; test: Selectivity for mouse MC1R over mouse MC5R
[11] = species on record: Mus musculus; test: Selectivity for mouse MC1R over mouse MC3R

T2 sequence (P33033 whole entry): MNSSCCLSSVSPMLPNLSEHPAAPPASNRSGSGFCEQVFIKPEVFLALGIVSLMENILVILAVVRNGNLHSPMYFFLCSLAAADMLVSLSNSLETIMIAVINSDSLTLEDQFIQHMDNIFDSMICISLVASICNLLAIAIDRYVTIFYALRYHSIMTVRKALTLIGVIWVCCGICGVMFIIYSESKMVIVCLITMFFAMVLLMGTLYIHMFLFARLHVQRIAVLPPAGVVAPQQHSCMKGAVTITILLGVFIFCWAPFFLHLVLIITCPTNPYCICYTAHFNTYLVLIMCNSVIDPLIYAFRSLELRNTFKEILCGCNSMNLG
Chain of Melanocortin receptor 3 (Mus musculus) (P33033 whole entry): as above
Chain of Melanocortin receptor 5 (P41149 whole entry): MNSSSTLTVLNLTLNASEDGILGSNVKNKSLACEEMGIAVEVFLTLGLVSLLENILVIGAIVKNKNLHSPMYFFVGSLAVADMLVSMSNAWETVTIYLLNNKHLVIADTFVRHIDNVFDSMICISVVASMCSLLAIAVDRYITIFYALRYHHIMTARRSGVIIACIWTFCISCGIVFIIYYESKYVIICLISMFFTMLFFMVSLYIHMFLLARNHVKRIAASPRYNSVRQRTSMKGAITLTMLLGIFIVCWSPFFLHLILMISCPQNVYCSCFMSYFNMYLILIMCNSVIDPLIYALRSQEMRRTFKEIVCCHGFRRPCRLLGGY
T1 sequence (P56450 whole entry): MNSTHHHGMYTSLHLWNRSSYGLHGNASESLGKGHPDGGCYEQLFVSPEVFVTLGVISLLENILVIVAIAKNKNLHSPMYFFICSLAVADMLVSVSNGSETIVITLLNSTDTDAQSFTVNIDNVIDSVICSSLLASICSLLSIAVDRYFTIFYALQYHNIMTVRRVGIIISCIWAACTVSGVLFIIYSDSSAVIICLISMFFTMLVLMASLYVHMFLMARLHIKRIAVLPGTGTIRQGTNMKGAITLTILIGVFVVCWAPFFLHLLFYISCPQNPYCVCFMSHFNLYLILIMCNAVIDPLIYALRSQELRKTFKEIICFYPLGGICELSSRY
Chain of Melanocyte-stimulating hormone receptor (Q01727 whole entry): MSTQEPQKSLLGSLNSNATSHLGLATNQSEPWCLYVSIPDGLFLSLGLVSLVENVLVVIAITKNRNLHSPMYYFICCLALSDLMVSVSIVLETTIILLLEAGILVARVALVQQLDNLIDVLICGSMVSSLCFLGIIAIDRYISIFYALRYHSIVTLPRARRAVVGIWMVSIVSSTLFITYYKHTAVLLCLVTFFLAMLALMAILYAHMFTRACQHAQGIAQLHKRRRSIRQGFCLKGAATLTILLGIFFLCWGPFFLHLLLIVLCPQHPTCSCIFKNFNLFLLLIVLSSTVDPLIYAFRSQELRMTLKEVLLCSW
Chain of Melanocortin receptor 4 (Mus musculus) (P56450 whole entry): as the sequence (P56450 whole entry) above

CC(C)C[C@H](NC(=O)[C@H](CCCCN)NC(=O)[C@H](CCCNC(=N)N)NC(=O)[C@H](C)NC(=O)[C@H](Cc1ccc(O)cc1)NC(=O)[C@@H]1CSSC[C@H](NC(=O)[C@H](Cc2ccc(O)cc2)NC(=O)[C@H](C)NC(=O)[C@@H](NC(=O)[C@H](C)NC(=O)[C@H](C)NC(=O)[C@@H]2CCCN2C(=O)[C@@H](N)CC(=O)O)[C@@H](C)O)C(=O)N[C@H](CCCNC(=N)N)C(=O)N[C@@H](Cc2ccccc2)C(=O)N[C@H](Cc2ccccc2)C(=O)N[C@@H](CC(N)=O)C(=O)N[C@@H](C)C(=O)N[C@@H](Cc2ccccc2)C(=O)N1)C(=O)O
EC50 [1]: 5.27 µM (agonist)
Activity [2]: 70%
EC50 [3]: 19.8 µM (agonist)
EC50 [4]: 8.33 µM (agonist)

CC(C)C[C@H](NC(=O)[C@H](CCCCN)NC(=O)[C@H](CCCNC(=N)N)NC(=O)[C@H](C)NC(=O)[C@H](Cc1ccc(O)cc1)NC(=O)[C@@H]1CSSC[C@H](NC(=O)[C@H](Cc2ccc(O)cc2)NC(=O)[C@H](C)NC(=O)[C@@H](NC(=O)[C@H](C)NC(=O)[C@H](C)NC(=O)[C@@H]2CCCN2C(=O)[C@@H](N)CC(=O)O)[C@@H](C)O)C(=O)N[C@H](CCCNC(=N)N)C(=O)N[C@H](Cc2ccccc2)C(=O)N[C@H](Cc2ccccc2)C(=O)N[C@@H](CC(N)=O)C(=O)N[C@@H](C)C(=O)N[C@@H](Cc2ccccc2)C(=O)N1)C(=O)O
EC50 [5]: 22.6 µM (agonist)
EC50 [1]: 3.75 µM (agonist)
EC50 [3]: 13.2 µM (agonist)
EC50 [4]: 21.5 µM (agonist)

CC(C)C[C@H](NC(=O)[C@H](CCCCN)NC(=O)[C@H](CCCNC(=N)N)NC(=O)[C@H](C)NC(=O)[C@H](Cc1ccc(O)cc1)NC(=O)[C@@H]1CSSC[C@H](NC(=O)[C@H](Cc2ccc(O)cc2)NC(=O)[C@H](C)NC(=O)[C@@H](NC(=O)[C@H](C)NC(=O)[C@H](C)NC(=O)[C@@H]2CCCN2C(=O)[C@@H](N)CC(=O)O)[C@@H](C)O)C(=O)N[C@H](CCCNC(=N)N)C(=O)N[C@@H](Cc2ccccc2)C(=O)N[C@@H](Cc2ccccc2)C(=O)N[C@@H](CC(N)=O)C(=O)N[C@@H](C)C(=O)N[C@@H](Cc2ccccc2)C(=O)N1)C(=O)O
EC50 [1]: 6.33 µM (agonist)
Activity [2]: 70%
EC50 [3]: 18.3 µM (agonist)
EC50 [4]: 37.7 µM (agonist)

CC(C)C[C@H](NC(=O)[C@H](CCCCN)NC(=O)[C@H](CCCNC(=N)N)NC(=O)[C@H](C)NC(=O)[C@H](Cc1ccc(O)cc1)NC(=O)[C@@H]1CSSC[C@H](NC(=O)[C@H](Cc2ccc(O)cc2)NC(=O)[C@H](C)NC(=O)[C@@H](NC(=O)[C@H](C)NC(=O)[C@H](C)NC(=O)[C@@H]2CCCN2C(=O)[C@@H](N)CC(=O)O)[C@@H](C)O)C(=O)N[C@@H](CCCNC(=N)N)C(=O)N[C@@H](Cc2ccccc2)C(=O)N[C@H](Cc2ccccc2)C(=O)N[C@@H](CC(N)=O)C(=O)N[C@@H](C)C(=O)N[C@@H](Cc2ccccc2)C(=O)N1)C(=O)O (stereo in doubt; 1)
pA2 [6]: 6.92
EC50 [1]: 0.96 µM (agonist)
pA2 [7]: 6.15
EC50 [3]: > 100 µM (agonist)

CC(C)C[C@H](NC(=O)[C@H](CCCCN)NC(=O)[C@H](CCCNC(=N)N)NC(=O)[C@H](C)NC(=O)[C@H](Cc1ccc(O)cc1)NC(=O)[C@@H]1CSSC[C@H](NC(=O)[C@H](Cc2ccc(O)cc2)NC(=O)[C@H](C)NC(=O)[C@@H](NC(=O)[C@H](C)NC(=O)[C@H](C)NC(=O)[C@@H]2CCCN2C(=O)[C@@H](N)CC(=O)O)[C@@H](C)O)C(=O)N[C@@H](CCCNC(=N)N)C(=O)N[C@H](Cc2ccccc2)C(=O)N[C@@H](Cc2ccccc2)C(=O)N[C@@H](CC(N)=O)C(=O)N[C@@H](C)C(=O)N[C@@H](Cc2ccccc2)C(=O)N1)C(=O)O
pA2 [6]: 6.56
EC50 [1]: 0.093 µM (agonist)
pA2 [7]: 6.14
Activity [2]: 50%
EC50 [3]: 1.41 µM (agonist)
Activity [8]: 75%

CC(C)C[C@H](NC(=O)[C@H](CCCCN)NC(=O)[C@H](CCCNC(=N)N)NC(=O)[C@H](C)NC(=O)[C@H](Cc1ccc(O)cc1)NC(=O)[C@@H]1CSSC[C@H](NC(=O)[C@H](Cc2ccc(O)cc2)NC(=O)[C@H](C)NC(=O)[C@@H](NC(=O)[C@H](C)NC(=O)[C@H](C)NC(=O)[C@@H]2CCCN2C(=O)[C@@H](N)CC(=O)O)[C@@H](C)O)C(=O)N[C@@H](CCCNC(=N)N)C(=O)N[C@H](Cc2ccccc2)C(=O)N[C@H](Cc2ccccc2)C(=O)N[C@@H](CC(N)=O)C(=O)N[C@@H](C)C(=O)N[C@@H](Cc2ccccc2)C(=O)N1)C(=O)O
EC50 [5]: 63.3 µM (agonist)
EC50 [1]: 0.064 µM (agonist)
Selectivity ratio [9]: 98
Selectivity ratio [10]: 180
EC50 [3]: 11.4 µM (agonist)
Selectivity ratio [11]: 990
EC50 [4]: 6.24 µM (agonist)

CC(C)C[C@H](NC(=O)[C@H](CCCCN)NC(=O)[C@H](CCCNC(=N)N)NC(=O)[C@H](C)NC(=O)[C@H](Cc1ccc(O)cc1)NC(=O)[C@@H]1CSSC[C@H](NC(=O)[C@H](Cc2ccc(O)cc2)NC(=O)[C@H](C)NC(=O)[C@@H](NC(=O)[C@H](C)NC(=O)[C@H](C)NC(=O)[C@@H]2CCCN2C(=O)[C@@H](N)CC(=O)O)[C@@H](C)O)C(=O)N[C@H](CCCNC(=N)N)C(=O)N[C@H](Cc2ccccc2)C(=O)N[C@@H](Cc2ccccc2)C(=O)N[C@@H](CC(N)=O)C(=O)N[C@@H](C)C(=O)N[C@@H](Cc2ccccc2)C(=O)N1)C(=O)O
EC50 [5]: 5.51 µM (agonist)
EC50 [1]: 1.75 µM (agonist)
EC50 [3]: 4.6 µM (agonist)
EC50 [4]: 8.3 µM (agonist)

CC(C)C[C@H](NC(=O)[C@H](CCCCN)NC(=O)[C@H](CCCNC(=N)N)NC(=O)[C@H](C)NC(=O)[C@H](Cc1ccc(O)cc1)NC(=O)[C@@H]1CSSC[C@H](NC(=O)[C@H](Cc2ccc(O)cc2)NC(=O)[C@H](C)NC(=O)[C@@H](NC(=O)[C@H](C)NC(=O)[C@H](C)NC(=O)[C@@H]2CCCN2C(=O)[C@@H](N)CC(=O)O)[C@@H](C)O)C(=O)N[C@@H](CCCNC(=N)N)C(=O)N[C@@H](Cc2ccccc2)C(=O)N[C@H](Cc2ccccc2)C(=O)N[C@@H](CC(N)=O)C(=O)N[C@@H](C)C(=O)N[C@@H](Cc2ccccc2)C(=O)N1)C(=O)O (stereo in doubt; 4)
EC50 [5]: 13.7 µM (agonist)
EC50 [1]: 0.12 µM (agonist)
EC50 [3]: 2.22 µM (agonist)
EC50 [4]: 3.7 µM (agonist)
